From ChEMBL document CHEMBL1137328, “5-pyrrolidinylsulfonyl isatins as a potential tool for the molecular imaging of caspases in apoptosis” (J Med Chem, 2006)
pIC50, pKi: −log10 of the molar value. Calls of active or inactive are those of the source. The calls are words filed in the database; no cut-off is given here.

What was measured:
Caspase-1 = biological target: T1, Caspase-1 (Homo sapiens, UniProt P29466); experiment: Inhibition of caspase 1
T1 sequence (P29466 whole entry): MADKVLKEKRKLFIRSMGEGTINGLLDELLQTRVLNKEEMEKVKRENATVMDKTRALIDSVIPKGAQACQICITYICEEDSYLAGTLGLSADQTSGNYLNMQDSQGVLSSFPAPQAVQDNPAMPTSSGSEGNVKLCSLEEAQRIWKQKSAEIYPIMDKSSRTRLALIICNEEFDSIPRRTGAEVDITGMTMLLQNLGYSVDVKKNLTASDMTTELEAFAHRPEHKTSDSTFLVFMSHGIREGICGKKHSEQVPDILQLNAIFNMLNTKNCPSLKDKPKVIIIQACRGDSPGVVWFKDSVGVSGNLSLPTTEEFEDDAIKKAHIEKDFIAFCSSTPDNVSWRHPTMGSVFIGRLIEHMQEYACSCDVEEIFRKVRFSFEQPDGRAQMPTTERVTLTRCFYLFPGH
Summary of the method: (§1)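 Recombinant human caspase-1, -6 or -8 at 0.5 units per assay, preincubated 10 min at 37 °C with compound in DMSO at single doses from 5 pM to 500 µM. Fluorogenic AMC substrate then added at 10 µM final (caspase-1 Ac-YVAD-AMC, caspase-6 Ac-VEID-AMC, caspase-8 Ac-IETD-AMC) for a further 10 min. Read-out was AMC fluorescence. IC50 taken by nonlinear regression.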

Caspase-6 = biological target: T2, Caspase-6 (Homo sapiens, UniProt P55212); experiment: Inhibition of caspase 6; summary of the method: as §1
T2 sequence (P55212 whole entry): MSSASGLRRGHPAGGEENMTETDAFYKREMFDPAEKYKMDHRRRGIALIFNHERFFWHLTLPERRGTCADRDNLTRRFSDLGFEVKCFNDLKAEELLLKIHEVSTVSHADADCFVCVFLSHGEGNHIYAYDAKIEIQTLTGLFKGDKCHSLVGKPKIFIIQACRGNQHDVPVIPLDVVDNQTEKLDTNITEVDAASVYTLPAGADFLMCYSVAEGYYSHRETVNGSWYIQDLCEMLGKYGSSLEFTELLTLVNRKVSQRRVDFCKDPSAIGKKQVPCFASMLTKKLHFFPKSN

Caspase-3 [1] = biological target: T3, Caspase-3 (Homo sapiens, UniProt P42574); experiment: Binding affinity to human caspase 3
T3 sequence (P42574 whole entry): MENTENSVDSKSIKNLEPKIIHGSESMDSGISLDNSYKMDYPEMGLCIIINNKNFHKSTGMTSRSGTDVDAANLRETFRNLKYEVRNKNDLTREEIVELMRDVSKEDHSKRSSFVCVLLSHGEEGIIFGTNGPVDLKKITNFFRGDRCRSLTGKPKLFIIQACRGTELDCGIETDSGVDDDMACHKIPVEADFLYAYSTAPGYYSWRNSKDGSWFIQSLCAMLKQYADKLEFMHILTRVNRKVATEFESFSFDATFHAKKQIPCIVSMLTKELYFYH
Summary of the method: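 Recombinant full-length human caspase-3 (1 unit/assay, 0.5 pM) preincubated 10 min at 37 °C with isatin in DMSO (single doses, 5 pM–500 µM) in 25 mM HEPES pH 7.5, 0.1% CHAPS, 50 mM KCl, 5 mM β-mercaptoethanol. Ac-DEVD-AMC (10 µM final) then added for 10 min. IC50 by nonlinear regression, converted to Ki = IC50/(1+[S]/KM). Mean of three assays.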

Caspase-7 = biological target: T4, Caspase-7 (Homo sapiens, UniProt P55210); experiment: Inhibition of caspase 7
T4 sequence (P55210 whole entry): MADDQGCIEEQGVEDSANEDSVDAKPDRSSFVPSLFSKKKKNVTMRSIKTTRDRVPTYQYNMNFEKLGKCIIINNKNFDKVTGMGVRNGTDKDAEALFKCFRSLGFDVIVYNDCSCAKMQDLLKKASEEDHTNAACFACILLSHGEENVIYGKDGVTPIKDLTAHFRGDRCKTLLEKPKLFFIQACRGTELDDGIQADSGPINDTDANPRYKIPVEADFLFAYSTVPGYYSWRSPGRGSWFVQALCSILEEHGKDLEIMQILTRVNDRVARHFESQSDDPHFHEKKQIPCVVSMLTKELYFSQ
Summary of the method: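 Inhibitor in DMSO (final 5 pM–500 µM, single doses) preincubated 10 min, then Ac-DEVD-AMC (final 10 µM) reacted 10 min. Cleaved AMC quantified by fluorescence; IC50 by nonlinear regression.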

Caspase-3 [2] = biological target: T3, Caspase-3; experiment: Inhibition of caspase 3
Summary of the method: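 Recombinant human caspases (0.5 units/assay) preincubated 10 min at 37 °C with isatin in DMSO (single doses, 5 pM–500 µM). The buffer for all was 0.1% CHAPS, 100 mM NaCl, 2 mM EDTA, 10% sucrose, with 20 mM HEPES pH 7.4. Caspase-1 used 100 mM HEPES and β-mercaptoethanol, and caspase-7 used β-mercaptoethanol. AMC substrates at 10 µM for 10 min: YVAD (caspase-1), DEVD (caspase-3/-7), VEID (caspase-6), IETD (caspase-8). IC50 by nonlinear regression.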

Caspase-8 = Caspase-8 (Homo sapiens, UniProt Q14790); experiment: Inhibition of caspase 8; summary of the method: as §1
Chain of Caspase-8 (Q14790 217-374 limits assumed): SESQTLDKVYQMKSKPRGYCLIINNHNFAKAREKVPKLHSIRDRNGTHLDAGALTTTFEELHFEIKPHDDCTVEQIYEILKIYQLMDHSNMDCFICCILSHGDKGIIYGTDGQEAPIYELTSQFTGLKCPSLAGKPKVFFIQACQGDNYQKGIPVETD
Chain of Caspase-8 (Q14790 385-479 limits assumed): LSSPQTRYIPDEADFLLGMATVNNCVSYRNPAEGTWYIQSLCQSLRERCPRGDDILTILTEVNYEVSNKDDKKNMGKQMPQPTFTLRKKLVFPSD

HUVEC [3] = experiment: Inhibition of caspase 9 processing in apoptotic HUVEC at 50 uM; assay type: functional, cell-based; details: Homo sapiens
Summary of the method: (§2)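 HUVEC grown on gelatin-coated dishes in RPMI-1640 with 15% calf serum, heparin and pituitary extract. Cells were preincubated 30 min with compound. Apoptosis was then induced by growth-factor withdrawal (RPMI-1640 alone), with compound present, for 8 h at 37 °C. Lysates (30 µg) were run on 15% SDS-PAGE Western blots for processed caspase-3 (p17/p12), caspase-8, caspase-9, cleaved PARP ([…]) and lamin A/C. Z-VAD-fmk served as full-inhibition control and β-actin as loading control.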

HUVEC [4] = experiment: Inhibition of caspase 9 processing in apoptotic HUVEC at 100 uM; assay type: functional, cell-based; details: Homo sapiens; summary of the method: as §2
HUVEC [5] = experiment: Inhibition of caspase 8 processing in apoptotic HUVEC at 50 uM; assay type: functional, cell-based; details: Homo sapiens; summary of the method: as §2
HUVEC [6] = experiment: Inhibition of caspase 8 processing in apoptotic HUVEC at 100 uM; assay type: functional, cell-based; details: Homo sapiens; summary of the method: as §2
HUVEC [7] = experiment: Inhibition of PARP cleavage in apoptotic HUVEC at 50 uM; assay type: functional, cell-based; details: Homo sapiens; summary of the method: as §2
HUVEC [8] = experiment: Inhibition of lamin A/C cleavage in apoptotic HUVEC at 50 uM; assay type: functional, cell-based; details: Homo sapiens; summary of the method: as §2
HUVEC [9] = experiment: Inhibition of caspase 3 processing in apoptotic HUVEC at 10 uM; assay type: functional, cell-based; details: Homo sapiens; summary of the method: as §2
HUVEC [10] = experiment: Inhibition of PARP cleavage in apoptotic HUVEC at 100 uM; assay type: functional, cell-based; details: Homo sapiens; summary of the method: as §2
HUVEC [11] = experiment: Inhibition of lamin A/C cleavage in apoptotic HUVEC at 100 uM; assay type: functional, cell-based; details: Homo sapiens; summary of the method: as §2
Caspase-3 [12] = biological target: T3, Caspase-3; experiment: Inhibition of caspase 3 in neutrophils

| Structure (SMILES) | pIC50 (Caspase-1) | pIC50 (Caspase-6) | pKi (Caspase-3 [1]) | pIC50 (Caspase-7) | pIC50 (Caspase-3 [2]) | pIC50 (Caspase-8) | Activity (HUVEC [3]) | Activity (HUVEC [4]) | Activity (HUVEC [5]) | Activity (HUVEC [6]) | Activity (HUVEC [7]) | Activity (HUVEC [8]) | Activity (HUVEC [9]) | Activity (HUVEC [10]) | Activity (HUVEC [11]) | pIC50 (Caspase-3 [12]) |
| --- | --- | --- | --- | --- | --- | --- | --- | --- | --- | --- | --- | --- | --- | --- | --- | --- |
| COc1ccc(CN2C(=O)C(=O)c3cc(S(=O)(=O)N4CCC[C@H]4COc4ccccc4)ccc32)cc1 | < 3.30 | < 3.30 | 8.32 | 7.51 | 8.01 | < 3.30 |  |  |  |  |  |  |  |  |  |  |
| COC[C@@H]1CCCN1S(=O)(=O)c1ccc2c(c1)C(=O)C(=O)N2Cc1ccc(OC)cc1 | < 5.00 | < 3.30 |  | 8.40 | 7.74 | < 3.30 | Active | Active | Active | Active | Active | Active | Active |  |  |  |
| COC[C@@H]1CCCN1S(=O)(=O)c1ccc2c(c1)C(=O)C(=O)N2Cc1ccc(O)cc1 | < 4.22 | < 3.30 | 7.63 | 7.49 | 7.32 | < 3.30 |  |  |  |  |  |  |  |  |  |  |
| COC[C@@H]1CCCN1S(=O)(=O)c1ccc2c(c1)C(=O)C(=O)N2Cc1ccc(OCCBr)cc1 | < 4.82 | < 3.30 | 8.10 | 7.59 | 7.79 | < 3.30 |  |  |  |  |  |  |  |  |  |  |
| COC[C@@H]1CCCN1S(=O)(=O)c1ccc2c(c1)C(=O)C(=O)N2 | < 4.82 | < 3.30 | 7.38 | 5.89 | 7.07 | < 3.30 |  |  |  |  |  |  |  |  |  |  |
| O=C1C(=O)N(Cc2ccc(I)cc2)c2ccc(S(=O)(=O)N3CCC[C@H]3COc3ccccc3)cc21 | < 3.30 | < 3.30 |  | 7.73 |  | < 3.30 |  |  |  |  |  |  |  |  |  |  |
| O=C1C(=O)N(Cc2ccc(OCCBr)cc2)c2ccc(S(=O)(=O)N3CCC[C@H]3COc3ccccc3)cc21 | < 3.30 | < 3.30 | 7.90 | 7.38 | 7.59 | < 3.30 |  |  |  |  |  |  |  |  |  |  |
| O=C1Nc2ccc(S(=O)(=O)N3CCC[C@H]3COc3ccccc3)cc2C1=O | < 5.00 | < 3.30 | 8.08 | 6.53 | 7.77 | < 3.30 |  |  |  |  |  |  |  |  |  |  |
| COC[C@@H]1CCCN1S(=O)(=O)c1ccc2c(c1)C(=O)C(=O)N2Cc1ccc(OCCF)cc1 | < 4.60 | < 4.60 | 7.75 | 7.03 | 7.44 | < 4.60 | Active | Active | Active | Active |  |  | Active | Active | Active |  |
| COC[C@@H]1CCCN1S(=O)(=O)c1ccc2c(c1)C(=O)C(=O)N2Cc1ccc(OCCOS(=O)(=O)c2ccc(C)cc2)cc1 | < 3.30 | < 3.30 | 9.10 | 7.86 | 8.77 | < 3.30 |  |  |  |  |  |  |  |  |  |  |
| COC[C@@H]1CCCN1S(=O)(=O)c1ccc2c(c1)C(=O)C(=O)N2Cc1ccc(I)cc1 | < 5.00 | < 3.30 | 8.23 | 8.74 | 7.92 | < 3.30 |  |  |  |  |  |  | Active |  |  |  |
| O=C1C(=O)N(Cc2ccc(O)cc2)c2ccc(S(=O)(=O)N3CCC[C@H]3COc3ccccc3)cc21 | < 4.60 | < 3.30 | 8.40 | 7.28 | 8.09 | < 3.30 |  |  |  |  |  |  |  |  |  |  |
| COC[C@@H]1CCCN1S(=O)(=O)c1ccc2c(c1)C(=O)C(=O)N2C | < 4.60 | < 3.30 | 8.92 | 6.52 | 8.62 | < 3.30 | Active | Active | Active | Active | Active | Active | Active |  |  |  |
| COC[C@@H]1CCCN1S(=O)(=O)c1ccc2c(c1)C(=O)C(=O)N2Cc1ccc(O[Si](C)(C)C(C)(C)C)cc1 | < 5.15 | < 3.30 | 8.72 | 7.16 | 8.42 | < 3.30 |  |  |  |  |  |  |  |  |  |  |
| O=C1C(=O)N(Cc2ccc(OCCF)cc2)c2ccc(S(=O)(=O)N3CCC[C@H]3COc3ccccc3)cc21 | < 3.30 | < 3.30 | 9.70 |  | 9.52 | < 3.30 |  |  |  |  |  |  |  |  |  |  |
| CN1C(=O)C(=O)c2cc(S(=O)(=O)N3CCC[C@H]3COc3ccccc3)ccc21 | < 3.30 | < 3.30 | 7.25 | 6.72 | 6.94 | < 3.30 |  |  |  |  |  |  |  |  |  | 5.00 |
| CC(C)(C)[Si](C)(C)Oc1ccc(CN2C(=O)C(=O)c3cc(S(=O)(=O)N4CCC[C@H]4COc4ccccc4)ccc32)cc1 | < 3.30 | < 3.30 | 8.01 | 6.44 | 7.70 | < 3.30 |  |  |  |  |  |  |  |  |  |  |
| Cc1ccc(S(=O)(=O)OCCOc2ccc(CN3C(=O)C(=O)c4cc(S(=O)(=O)N5CCC[C@H]5COc5ccccc5)ccc43)cc2)cc1 | < 3.30 | < 3.30 | 8.07 | 7.29 | 7.76 | < 3.30 |  |  |  |  |  |  |  |  |  |  |
